LYPLA1 inh: counter-screen for PME1 inhibitors: inhibitors of human LYPLA1; recombinant LYPLA1, FP-Rh probe fluorescence polarization; 320,000 compounds, 0.16% hits; inhibition, % at 5.9 µM;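 active = inhibition above the mean of all tested compounds plus 3 SD, set per campaign, cut at about 14% in these data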;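 note: inhibitors block serine hydrolase probe labeling of LYPLA1 so polarization falls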
Target sequence (O75608 whole entry, looked up): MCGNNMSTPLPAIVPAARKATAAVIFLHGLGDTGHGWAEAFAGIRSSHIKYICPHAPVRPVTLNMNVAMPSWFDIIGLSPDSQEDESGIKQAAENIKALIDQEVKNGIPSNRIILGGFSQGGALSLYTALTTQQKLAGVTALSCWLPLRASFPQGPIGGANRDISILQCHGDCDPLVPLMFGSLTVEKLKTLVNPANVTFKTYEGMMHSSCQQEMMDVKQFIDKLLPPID
procasp7 counter: counter-screen: procaspase-7 (human) activation. P55210. recombinant procaspase-7, Ac-DEVD-pNA absorbance 405 nm; D23A/D198A/D206A triple mutant, cannot self-cleave; scale: DMSO 0, 5 µM enzyme 100. activation, % at 8.5 µM. 330,000 compounds, 0.093% hits. AID 463210;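 active = percent activation above the screen-wide mean plus 3 SD, cut at about 25% in these data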
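System: Uncleavable procaspase-7 mutant enzyme; Amount: 2 µM procaspase-7 mutant as dispensed; Schedule: 1 h compound preincubation, 2 h substrate cleavage, 25 °C; Measured by: 405 nm absorbance of p-nitroaniline; Evaluation: percent activation from buffer-corrected 0–120 min absorbance change; Control set: low DMSO alone, high DMSO plus 5 µM PC-7.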
LYPLA2 inh: blocks human lysophospholipase 2, a PME1 counter-screen | 320,000 compounds, 0.38% hits | inhibition, % at 5.9 µM | recombinant LYPLA2, FP-Rh probe fluorescence polarization | O95372;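 active = inhibition above the screen-wide mean plus 3 SD, limit set per campaign, cut at about 26% in these data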
Target sequence (O95372 whole entry, looked up): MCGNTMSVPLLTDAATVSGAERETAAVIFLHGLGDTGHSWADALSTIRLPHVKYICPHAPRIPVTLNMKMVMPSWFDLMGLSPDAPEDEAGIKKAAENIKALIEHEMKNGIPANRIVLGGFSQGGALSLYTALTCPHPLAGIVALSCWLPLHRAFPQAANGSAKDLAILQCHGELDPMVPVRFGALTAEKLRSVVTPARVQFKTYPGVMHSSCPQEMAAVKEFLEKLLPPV
procasp3 activ: activates human procaspase-3; AID 463141; activation, % at 8.5 µM; 330,000 compounds, 0.11% hits; recombinant procaspase-3 D3A, Ac-DEVD-pNA absorbance 405 nm; P42574;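 active = activation above the mean of all tested compounds plus 3 SD, cut at about 21% in these data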
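assay system = Procaspase-3 D3A mutant | signal = absorbance at 405 nm, 0 and 120 min | times = 1 h preincubation plus 2 h reaction at 25 °C | repeats = single replicate | read-out = % activation between DMSO and enzyme-spiked controls | medium = Zinc-free HEPES saline buffer with Triton X-100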
PREPL inh: human PREPL enzyme inhibition; 320,000 compounds, 0.68% hits; Q4J6C6; inhibition, % at 5.96 µM; recombinant PREPL, fluorescence polarization activity-based probe; in the data active = inhibition above about 43%
LYPLA2 conf: LYPLA2 (human) inhibition, confirmation counter-screen; inhibition, % at 5.9 µM; AID 2232; shares compounds with LYPLA2 inh; 1,100 compounds, 72% hits; recombinant LYPLA2, FP-Rh probe fluorescence polarization;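 active = mean inhibition across replicates above the hit cutoff set in the primary screen, cut at about 26% in these data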;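 note: blocked labeling of the enzyme by serine hydrolase FP-Rh probe lowers polarization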
LYPLA2 ABPP: LYPLA2 (human) inhibition, late stage results; 150 compounds, 30% hits; inhibition, % at 20 µM; shares compounds with LYPLA2 inh; rhLYPLA2 in mouse brain proteome, gel ABPP FP-Rh;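 active = inhibition of LYPLA2 enzyme probe labeling above about 50%, limit read from the data; inactive = inhibition below that limit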;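 note: loss of FP-Rh probe labeling of the LYPLA2 gel band measured as band density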
Large screens that a line does not name were inactive (follow-up assays come after a bar, where shown). An excerpt weighted towards active compounds, which were near 1.1% of everything screened.

COc1cc(/C=C(\C#N)C(=O)N2CCOCC2)cc(Br)c1O	none
Cc1ncc([N+](=O)[O-])n1CC(=O)Nc1ccc(F)c(F)c1	LYPLA2 inh 67 | LYPLA2 conf 60 | LYPLA2 ABPP inactive
COc1ccc(-n2nc3c(N4CCC(C(=O)NCc5ccco5)CC4)nnc(C)c3c2C)cc1	none
Cc1ccc(C(=O)Cn2cnc3ccccc3c2=O)cc1	none
O=C(CN1C(=O)CSc2ccc(C(F)(F)F)cc21)Nc1ccccc1	LYPLA2 inh 37 | LYPLA2 conf 37
COC(=O)N/N=C/c1ccccc1OCCOc1ccc(OC)cc1	LYPLA2 inh 35 | LYPLA2 conf 42
COc1ccc(-c2noc3c2-c2nc(C4CCCCC4)sc2CC3)cc1	none
COc1ccc(S(=O)(=O)NCc2ccc(C(=O)N3CCN(Cc4ccccc4)CC3)cc2)cc1	LYPLA2 inh 68 | LYPLA2 conf 59 | LYPLA2 ABPP inactive
Cc1ccc(-c2noc(CCC(=O)N3CCN(c4cccc(C(F)(F)F)c4)CC3)n2)cc1	LYPLA2 inh 42 | LYPLA2 conf 38
CC(C)N(C(=O)Cn1cnc2cc([N+](=O)[O-])ccc2c1=O)C(C)C	none
Cc1coc2c1C(=O)C(=O)c1c-2ccc2c(C)cccc12	LYPLA2 inh 39 | LYPLA2 conf inactive
O=C(CN1C(=O)CSc2ncccc21)Nc1cccc(Cl)c1	LYPLA2 inh 62 | LYPLA2 conf 67 | LYPLA2 ABPP inactive
Cc1ccc(S(=O)(=O)N(C)c2ccc(OC(=O)c3cccs3)cc2)cc1C	none
COc1ccccc1NC(=O)CCn1c(=O)c2cccn2c2ccccc21	LYPLA2 inh 26 | LYPLA2 conf inactive
CC(=O)c1c(C)[nH]c(C(=O)CN2CCN(S(=O)(=O)c3ccccc3F)CC2)c1C	none (no result: LYPLA1 inh, LYPLA2 inh)
CCOC(=O)c1nn(-c2ccc(F)cc2)c(-c2ccccc2)c1C(=O)c1ccccc1	none
COc1cccc(NC(=O)CN2C(=O)COc3ccc(C)cc32)c1	LYPLA2 inh 31 | LYPLA2 conf 29
O=C(c1ccc(Cl)cc1)N1CCC(O)(CSc2ccc(Cl)cc2)CC1	LYPLA2 inh 33 | LYPLA2 conf 29
O=C(Nc1ccc(S(=O)(=O)C(F)F)cc1)c1cccc(S(=O)(=O)N2CCOCC2)c1	LYPLA2 inh 35 | LYPLA2 conf 38
O=C(Nc1ccc(S(=O)(=O)N2CCOCC2)cc1)c1cc(S(=O)(=O)N2CCOCC2)ccc1Cl	LYPLA2 inh 40 | LYPLA2 conf 38
COc1cc(OC)cc(-c2oc(=O)c3cc(OC)c(OC)cc3c2/C=C/c2ccc(F)cc2)c1	none
Cc1coc2c1C(=O)C(=O)c1c-2ccc2c1CCCC2(C)C	LYPLA2 inh 35 | LYPLA2 conf 56
CCN1CCN(C(=O)c2ccc3c(c2)S(=O)(=O)c2ccccc2C3=O)CC1	LYPLA2 inh 40 | LYPLA2 conf 44
CCOc1ccc(/C=N/N2C(=O)C(CC(=O)Nc3ccc(F)cc3F)SC2=NC)cc1OC (stereo not drawn)	none
CC(=O)N1CCN(c2ccc(NCc3ccccc3)cc2)CC1	none
COc1ccc(C(=O)C2CCN(C(=S)NCCc3ccc(OC)c(OC)c3)CC2)cc1	none
CCOC(=O)C1(CC2CC2)CCN(C(=O)c2cc(C)nc3ccc(CC)cc23)CC1	none
O=C(c1ccc(N2CCNCC2)cc1)c1cccnc1	LYPLA2 inh 26 | LYPLA2 conf inactive
O=C(OCC(=O)c1ccc[nH]1)c1ccc(F)c(S(=O)(=O)N2CCOCC2)c1	none (no result: LYPLA1 inh, LYPLA2 inh)
CC(OC(=O)CN1C(=O)NC2(CCCC2)C1=O)C(=O)Nc1cccc(Cl)c1 (stereo not drawn)	none
Cc1ccc(NC(=O)CCC(=O)OCC(=O)c2ccc(Oc3ccc([N+](=O)[O-])cc3)cc2)cc1C	LYPLA2 inh 36 | LYPLA2 conf inactive
COc1ccc(C2=NOC(Cn3nc(C(=O)NCc4cccc(Br)c4)cc3-c3ccccc3)C2)cc1 (stereo not drawn)	none (no result: LYPLA1 inh, LYPLA2 inh)
Cc1ccc(CNc2ccc(N3CCOCC3)cc2)s1	none
CCn1c(SCC(=O)NC2CCCC2)nnc1-c1cccnc1	none
Cc1cc2oc3ccc(NCCCn4ccnc4)cc3c(=O)c2cc1C	none
O=C(NCCN1CCOCC1)C(=O)NCC1OCCN1S(=O)(=O)c1ccccc1 (stereo not drawn)	none
CCCCCCN1CC(=O)N2Cc3[nH]c4ccccc4c3C[C@H]2C1=O	LYPLA2 inh 58 | LYPLA2 conf 58 | LYPLA2 ABPP inactive
O=C(C1CCC(CNS(=O)(=O)c2cccc3nsnc23)CC1)N1CC=C(c2ccccc2)CC1 (stereo not drawn)	LYPLA2 inh 42 | LYPLA2 conf 41
CC(=O)COC(=O)C1=NN(c2ccccc2)C(=O)CC1	none
CC(C)c1nc2cc(C(=O)N(C)Cc3ccc(F)cc3)ccc2o1	none
N#C/C(=C\c1ccc(OCc2ccc(C(=O)O)cc2)cc1)C(=O)NCc1ccccc1	LYPLA2 inh 40 | LYPLA2 conf 33
CCC(CC)NC(=O)C1CC(=O)N(CCc2ccc(F)cc2)C1 (stereo not drawn)	none
COc1cccc(CCN2CCC(CNS(=O)(=O)c3cc(-c4cc(C)no4)ccc3C)CC2)c1	LYPLA2 inh 28 | LYPLA2 conf 35
Cc1cc(C)c(S(=O)(=O)NCCCn2ccnc2)cc1C	none
CNC(=S)Nc1ccc(N2CCN(c3ccc(C(F)(F)F)cn3)CC2)nc1	LYPLA2 inh 54 | LYPLA2 conf 65 | LYPLA2 ABPP inactive
Cc1cc(F)ccc1S(=O)(=O)N1CCCOC1CNC(=O)C(=O)NCC(C)C (stereo not drawn)	none
O=C(CCc1ccccc1)NC(=S)Nc1cc(C(F)(F)F)ccc1N1CCOCC1	LYPLA2 inh 31 | LYPLA2 conf inactive
Cc1c(-c2csc(N)n2)cnn1C	none
Cc1ccc(NC(=O)CSc2nc3sc(C)cc3c(=O)n2C)cc1	none
Nc1[nH]n(-c2ccccc2)c(=O)c1N=Nc1ccc2c(c1)OCCO2	none
O=C(CSc1ccc(Cl)cc1)N1CCN(c2ccc([N+](=O)[O-])cc2Cl)CC1	LYPLA2 inh 31 | LYPLA2 conf inactive
Cc1ccc(NC(=O)Cn2c([N+](=O)[O-])cnc2C)cc1Cl	LYPLA2 inh 57 | LYPLA2 conf 51 | LYPLA2 ABPP 67
C/C(=N\NC(=O)c1cccc(N/N=C(\C)c2ccccc2)c1)c1ccccc1	none
O=C(O)CN1C(=O)/C(=C\c2cc(Br)ccc2OCc2ccc(F)cc2)SC1=S	LYPLA2 inh 41 | LYPLA2 conf 44
O=C(Nc1cc(C(F)(F)F)ccc1-n1cncn1)c1ccc([N+](=O)[O-])o1	none
Cc1ccnc(SCC(=O)O)n1	none
Cc1nn(-c2ccccc2)c(N)c1N=Nc1cccnc1	none

Screens as filed in PubChem BioAssay.
